# Hits are enriched below; roughly 3.1% of the tested compounds scored in any of these assays.
# PGC1a acetyl inh: inhibitors of PGC1a acetylation signal, primary screen, cell-based, U2OS, AlphaScreen, inhibitor mode. actives 0.17% (n = 350,000). inhibition, % at 15.6 µM. AlphaScreen anti-acetyl-lysine; with virally co-expressed GCN5 acetyltransferase;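 active = every replicate shows inhibition of at least 40%; inconclusive = mean inhibition at least 40% but some replicate below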;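 also: 0% = neutral control wells and 100% = positive control wells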
# Env fusion inh: inhibitors of HIV-1 Env-driven cell-cell fusion, primary screen, HeLa-JRFL effector, CEM21 target cells, luciferase. inhibition, % at 12.3 µM. actives 1.1% (n = 360,000). AID 651610, 2012;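 active = mean replicate inhibition score of at least 50 and every replicate individually at or above 50; inconclusive = only one of the two criteria met; inactive = mean below 50 and not all replicates reaching 50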;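 also: 0% = plate neutral controls and 100% = maraviroc near 300 nM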
# FGF22 binding: binders of human FGF22 protein, primary screen, FGF22 synaptogenesis inhibitor project, biophysical, thermal shift, single point | recombinant FGF22 thermal shift, SYPRO orange fluorescence; percent of sucrose octasulfate shift, DMSO zero | activity (Tm shift, normalised), % at 9.99 µM | actives 1.5% (n = 340,000) | AID 651658, 2012 | Fibroblast growth factor 22 (Homo sapiens), Q9HCT0;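 active = mean Tm shift, scaled 0 neutral to 100 positive control, at about 1.3% or above, every replicate too, limit read from the data; inconclusive = no clear call, values can overlap the other calls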
# Target sequence (Q9HCT0 whole entry, looked up): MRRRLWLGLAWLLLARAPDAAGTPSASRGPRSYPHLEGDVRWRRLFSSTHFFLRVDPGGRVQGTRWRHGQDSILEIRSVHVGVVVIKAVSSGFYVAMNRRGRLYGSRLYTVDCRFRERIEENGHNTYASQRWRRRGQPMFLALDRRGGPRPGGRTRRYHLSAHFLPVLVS
# FN deposit inh: inhibitors of fibronectin matrix deposition, primary screen, AH1F cells, Alexa488-fibronectin fluorescence, plate reader; AH1F fibroblasts, overnight; actives 0.086% (n = 350,000); AID 743247, 2014; inhibition, % at 12.6 µM;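 active = mean inhibition across replicates of 30% or more, regardless of how many single replicates reach that level; inconclusive = mean under 30% yet at least half of replicates reach 30%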;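 also: positive control wells lacked labelled fibronectin entirely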
#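 Assay system: AH1F fibroblast monolayer, labelled fibronectin deposition. Amount: 10000 cells per well. Also added: labelled fibronectin 24 nM. Compound: single-point pinned compound. Incubation: cell attachment 1 h, compound and FN exposure overnight. Detection: fluorescence after three HBSS washes, excitation 485 nm, emission 525 nm. Read-out: inhibition of fibronectin deposition signal.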
# PAX8 reporter: inhibitors of PAX8-driven TPO luciferase reporter, primary screen, RMG-I cells, single concentration; inhibition, % at 12.6 µM; AID 652154, 2013; SteadyGlo, 24 h; actives 1.2% (n = 360,000);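 active = mean replicate inhibition at least 60% with every replicate also reaching 60%; inconclusive = only one of the two criteria is met; inactive = mean below 60% and not all replicates reaching 60%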;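 also: luciferase light reporting Pax8 driven TPO promoter activity; plate controls were median of neutral control wells for no effect and mitoxantrone controls for full effect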
# EWS-Fli block: EWS/Fli-driven NR0B1 reporter inhibitors, primary screen, A673 cells, NR0B1 luciferase, luminescence, MLPCN library; inhibition, % at 12.6 µM; actives 0.67% (n = 350,000); AID 651661, 2012; viability-normalised;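 active = mean inhibition of at least 50% after viability correction, with every replicate also passing that limit; inconclusive = mean reaches 50% but only one of two replicates passes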;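 also: firefly luciferase signal divided by Alamar Blue viability fluorescence both relative to DMSO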
# * hit, by the source's call; u = inconclusive; x = no result shown; [ ] = dose if it differs, or a comment.
SMILES,PGC1a acetyl inh,Env fusion inh,FGF22 binding,FN deposit inh,PAX8 reporter,EWS-Fli block
O=C(c1ccc(CNS(=O)(=O)c2ccccc2)cc1)N1CCC2(CC1)OCCO2,-11.0,x,x,x,x,x
CCCCC1(CCCC)C(=O)NC(=Nc2cccc(C)c2)NC1=O,1.2,-74.6,x,2.8,4.9,x
CC(C)c1ccc(N2C(=O)NC(=O)/C(=C\C=C\c3ccco3)C2=O)cc1,x,-212.7,0.2,-0.2,-1.5,73.7*
O=C(CN1CCOCC1)c1cccc2ccccc12,3.2,-2.4,x,2.2,6.3,x
COc1cccc(CNCCc2c[nH]c3ccccc23)c1,0.2,24.5,0.2,1.5,14.2,3.5
O=C(c1ccc(CNS(=O)(=O)c2ccc(Br)cc2)cc1)N1CCC2(CC1)OCCO2,-3.1,x,-0.1,-4.0,64.1*,5.0
COC(=O)[C@@H]1[C@@H](CO)[C@@H]2Cn3c(ccc(C4=CCCCC4)c3=O)[C@H]1N2C(=O)Cc1ccccn1,x,x,-0.1,x,4.4,4.4
CC(=NCc1ccc2c(c1)OCO2)c1c(O)n(C)c(=O)n(C)c1=O,9.8,-43.4,x,4.3,12.3,x
C[CH2][Hg][S]c1ccccc1C(=O)O,6.1,13.2,-1.4,26.3,109.5*,46.6
CCOc1c(Cl)cc(CNCCc2c[nH]c3ccccc23)cc1OC,-13.4,64.0*,0.0,-4.6,19.2,2.3
O=C(Cc1cccnc1)N1CCCCN2[C@H](C1)[C@H](c1ccc(C#CC3CCCC3)cc1)[C@@H]2CO,-0.8,x,0.0,x,91.9*,13.9
COC(=O)[C@@H]1N[C@@H]2c3ccc(C4=CCCC4)c(=O)n3C[C@@H]2[C@H]1CO,x,x,0.1,x,x,-2.5
Nc1ncnc2c1ccn2[C@@H]1O[C@H](CO)[C@@H](O)[C@H]1O,-109.6,x,0.0,x,x,55.6*
COC(=O)[C@H]1[C@H](CO)[C@H]2Cn3c(ccc(-c4ccccc4F)c3=O)[C@@H]1N2C(=O)C1CC1,-5.0,x,0.0,x,0.9,0.7
C/C=C/c1ccc(C2[C@@H]3CN(Cc4cccc(F)c4)C[C@H]2N3)cc1 (some centres undefined),-13.9,x,x,-3.1,-5.9,37.4
O=C([O-])c1ccc(-[n+]2c(-c3ccccc3)cc(-c3ccccc3)cc2-c2ccccc2)cc1,-4.3,19.3,0.0,1.6,-0.9,9.4
C[C@]12CCC3[C@@H](CC[C@H]4C[C@@H](O)CC[C@]34C)C1CCC2=O (some centres undefined),-8.4,8.2,0.0,2.0,-9.3,3.2
Cc1ccc2[nH]c(C)c(CCNCc3ccco3)c2c1,x,-1.4,0.0,1.0,16.1,x
COc1ccc2[nH]c(C)c(CCNCc3cccnc3)c2c1,2.9,x,-0.2,-16.9,10.7,-7.7
C[C@]12CCC3C(CC[C@H]4[C@@H](O)[C@H](O)CC[C@]34C)C1CCC2=O (some centres undefined),0.1,-26.4,46.1*,5.7,12.6,0.1
COc1cc2c(C(=O)O)c(C)n(C)c2cc1Br,-26.1,-0.8,43.0*,x,-18.9,-10.4
CC(C)c1ccc(N2C(=O)NC(=O)/C(=C\c3cnc(-c4ccccc4)nc3)C2=O)cc1,-5.8,x,x,x,x,x
CCN(CC)c1ccc(C=C2C(=O)N(C)C(=S)N(C)C2=O)o1,-5.4,x,-0.1,-5.4,77.7*,-81.2
CCOc1cccc(CNCCc2c(C)[nH]c3ccc(OC(F)(F)F)cc23)c1O,x,62.5*,-0.9,0.9,8.7,46.7
FC(F)(F)c1cccc(NC2=NCCS2)c1,x,23.8,43.5*,2.6,-19.4,-19.3
SMILES,PGC1a acetyl inh,Env fusion inh,FGF22 binding,FN deposit inh,PAX8 reporter,EWS-Fli block
O=C(Cc1cccnc1)N1CCCCN2[C@@H](CO)[C@@H](c3ccc(C#CC4CCCC4)cc3)[C@@H]2C1,12.2,x,-0.9,x,-10.3,10.1
Cc1cccc(S(=O)(=O)N2[C@@H]3c4ccc(-c5ccncc5)c(=O)n4C[C@H]2[C@H](CO)[C@H]3C(=O)O)c1,x,x,0.0,x,3.7,-0.8
Cc1ccc2nc(-c3ccc(CN4CCC(n5c(=O)[nH]c6ccccc65)CC4)cc3)c(-c3ccccc3)nc2c1,x,-89.7,-0.2,x,64.9*,8.1
O=[N+]([O-])c1ccc(-[n+]2c(-c3ccccc3)cc(-c3ccccc3)cc2-c2ccccc2)cc1,-11.1,16.8,-0.1,-8.6,-2.9,1.4
CCC(=NCCc1c[nH]c2ccccc12)c1c(O)n(C)c(=O)n(C)c1=O,4.4,81.4*,x,12.7,x,x
CCC(=O)N1[C@@H]2c3ccc(C4=CCCC4)c(=O)n3C[C@H]1[C@H](CO)[C@H]2C(=O)OC,x,x,-0.1,-2.9,-0.9,-2.2
Oc1ccc(-[n+]2c(-c3ccccc3)cc(-c3ccccc3)cc2-c2ccccc2)cc1,x,u,-0.1,6.5,90.2*,42.7
CC(C)COC(=O)c1ccccc1C(=O)OCC(C)C,-8.9,x,0.1,x,x,-7.3
CCC(=NCc1ccc2c(c1)OCO2)c1c(O)n(C)c(=O)n(C)c1=O,13.7,76.7*,x,-0.9,17.6,x
CCC(=NCCOc1ccc(Cl)cc1)c1c(O)n(C)c(=O)n(C)c1=O,15.2,49.6*,x,0.6,12.4,x
COc1ccc(C#Cc2ccc([C@H]3[C@@H](CO)N4CCCCN(C(=O)Cc5ccncc5)C[C@@H]34)cc2)cc1,15.7,x,0.4,x,-21.0,x
CC(C)CCn1c(=O)c(C(=O)Nc2ccccc2S(N)(=O)=O)c(O)c2ccccc21,3.4,u,x,-9.1,69.3*,x
Cc1ccc(-c2cc(-c3ccccc3)cc(-c3ccccc3)[n+]2-c2ccccc2C(=O)O)cc1,-19.0,26.5,0.5,-4.7,77.2*,20.5
COC(=O)[C@H]1[C@H](CO)[C@H]2Cn3c(cccc3=O)[C@@H]1N2Cc1nccs1,x,-1.4[16.7 µM],-0.2,x,-1.1,2.2
Cc1c(C(=O)c2cccc3ccccc23)c2cccc3c2n1[C@H](CN1CCOCC1)CO3,x,10.0,-0.5,8.3,100.7*,-8.0
O=c1[nH]c2ccccc2n1C1CCN(C(CCc2ccccc2)c2nnnn2-c2ccc3c(c2)OCCO3)CC1 (centres undefined),32.8,37.8,-0.1,5.6,106.4*,40.9
CCN1[C@@H]2c3ccc(-c4ccc(OC)cc4)c(=O)n3C[C@H]1[C@H](CO)[C@H]2C(=O)OC,x,x,0.1,x,x,4.2
Cc1[nH]c2ccc(OC(F)(F)F)cc2c1CCNCc1cccc([N+](=O)[O-])c1,x,66.8*,-0.2,2.1,24.9,13.0
CCOc1cc(CNCCc2c[nH]c3ccccc23)cc(Cl)c1OCC,x,68.2*,0.0,2.3,-3.1,-3.4
COC(=O)[C@@H]1[C@@H](CO)[C@@H]2Cn3c(ccc(C4=CCCC4)c3=O)[C@H]1N2C(=O)CC1CC1,x,x,-0.2,x,x,-0.8
